These results are taken from PubChem BioAssay AID602423 (Sanford-Burnham Center for Chemical Genomics, 2012).

In this assay the target is glucose-6-phosphate dehydrogenase-6-phosphogluconolactonase (PfGluPho), Plasmodium falciparum 3D7. Briefly: inhibition of P. falciparum G6PD-lactonase – biochemical, fluorescence intensity, dose response, set 4, SAR follow-up (AID 602423). The conditions noted are these: recombinant PfGluPho, resazurin-diaphorase NADPH fluorescence. The gist of the method: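 System: PfGluPho, the glucose-6-phosphate dehydrogenase of Plasmodium falciparum. Quantity: enzyme 0.05 µg/mL. Benchmarks: low control wells lacking glucose-6-phosphate substrate. Also added: G6P 20 µM, NADP 3 µM. Compound dosing: dose-response series. Technique: coupled fluorescence, Ex 530/Em 590 nm. Schedule: enzyme reaction 2 h at room temperature in darkness.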
(The colour change of resazurin is a common sign of viable cells or microbes.)

Calls of active or inactive are those of the source.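 How the source made its calls: active means IC50 at or below 20 µM; inactive means the rest.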

As to `CCCN1CCC[C@@H]1CNC(=O)c1ccc2c(c1)NC(=O)c1ccccc1S2`, the IC50 is 15.1 µM.
Regarding `CN1CCCCC1CNC(=O)c1ccc2c(c1)NC(=O)c1ccccc1S2` (configuration not stated), the IC50 result is “inactive”.
On to `CN1CCC(NC(=O)c2ccc3c(c2)NC(=O)c2ccccc2S3)C1` (configuration not stated), for which the IC50 was > 80 µM (inactive).
For `CCCN1CCCCC1CNC(=O)c1ccc2c(c1)NC(=O)c1ccccc1S2` (configuration not stated), the IC50 entry was “inactive”.
`CCN1CCC[C@@H]1CNC(=O)c1ccc2c(c1)NC(=O)c1cccc(C)c1S2`: the IC50 is 0.187 µM.
With `CCN1CCC(NC(=O)c2ccc3c(c2)NC(=O)c2ccccc2S3)C1` (configuration not stated), the IC50 entry is “inactive”.
On to `O=C(NC[C@H]1CCCN1)c1ccc2c(c1)NC(=O)c1ccccc1S2`, for which the IC50 result is “inactive”.
As for `CCN1CCC[C@@H]1CNC(=O)c1ccc2c(c1)NC(=O)c1ccc(F)cc1S2`, the IC50 was 2.98 µM.
In the case of `CN1CCCC1CNC(=O)c1ccc2c(c1)NC(=O)c1ccccc1S2` (configuration not stated), the IC50 entry was “inactive”.
For the compound `CCN1CCCCC1CNC(=O)c1ccc2c(c1)NC(=O)c1ccccc1S2` (configuration not stated), the IC50 was > 80 µM (inactive).
As to `CCCCCCN1CCCC1CNC(=O)c1ccc2c(c1)NC(=O)c1ccccc1S2` (configuration not stated), the IC50 result is “inactive”.
Consider `CCN1CCC[C@@H]1CNC(=O)c1ccc2c(c1)NC(=O)c1cc(C)ccc1S2`, for which the IC50 entry was “inactive”.
Turning to `O=C(NCC1CCCCN1)c1ccc2c(c1)NC(=O)c1ccccc1S2` (configuration not stated), the IC50 entry is “inactive”.
For `CCN1CCC[C@@H]1CNC(=O)c1ccc2c(c1)NC(=O)c1cc(F)ccc1S2`, the IC50 result is “inactive”.
With `CCCN1CCC(NC(=O)c2ccc3c(c2)NC(=O)c2ccccc2S3)C1` (configuration not stated), the IC50 entry was “inactive”.
As for `CCN1CCC[C@@H]1CNC(=O)c1ccc2c(c1)NC(=O)c1ccccc1N2`, the IC50 is > 80 µM (inactive).
On to `CCCCN1CCCC1CNC(=O)c1ccc2c(c1)NC(=O)c1ccccc1S2` (configuration not stated), for which the IC50 is 19.9 µM.

Broadly, the IC50 is the point on the concentration scale where inhibition reaches its midpoint.
